Reference: ChEMBL document CHEMBL1135477, “Antifungal agents. 10. New derivatives of 1-[(aryl)[4-aryl-1H-pyrrol-3-yl]methyl]-1H-imidazole, synthesis, anti-candida activity, and quantitative structure-analysis relationship studies” (J Med Chem, 2002)
Values after ≈ are worked out from the molar mass of the structure shown.

Key:
Assay type in all cases: functional
Candida albicans [1] = test: In vitro antifungal activity against 40 strains of Candida albicans at pH 5.8; value ranges from 128 to >256
Procedure, shortened: (§1)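 Broth serial-dilution MIC against 40 clinical C. albicans isolates from hospitalized patients, grown in Sabouraud broth at pH 7.2 or 5.8. Cells were pre-grown 18 h at 37 °C, inoculated at 10³/mL, and read at 24 h, 37 °C. Doubling dilutions ran 0.25–256 μg/mL from a DMSO/water solution. MIC was the lowest concentration with no visible growth against a DMSO/water blank.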

Candida [2] = test: Tested In vitro for antifungal activity against Candida species. at pH 7.2; (percent of resistant species at 256 ug/mL)
Procedure, shortened: (§2)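 Broth serial-dilution test in Sabouraud broth at pH 7.2 or 5.8, against 3 fresh clinical non-albicans isolates (two C. glabrata, one C. krusei). Inocula were 10³/mL, pre-grown 18 h at 37 °C. Compound was twofold-diluted over 0.25–256 µg/mL and read at 24 h, 37 °C for visible growth.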

Candida [3] = test: Tested in vitro for antifungal activity against Candida species. at pH 5.8 (percent of resistant species at 256 ug/mL); procedure, shortened: as §2
Candida albicans [4] = test: In vitro antifungal activity against 40 strains of Candida albicans at pH 5.8; procedure, shortened: as §1
[5] = target: Lanosterol 14-alpha demethylase (Candida albicans (strain SC5314 / ATCC MYA-2876) (Yeast), UniProt P10613); test: Anticandida activity- (MIC90 compound) / (MIC90 bifonazole)
Candida albicans [6] = test: In vitro antifungal activity against 40 strains of Candida albicans at pH 5.8; (percent of resistant species at 256 ug/mL)
Procedure, shortened: (§3)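 Broth serial-dilution test in Sabouraud broth at pH 7.2 or 5.8, against 40 fresh clinical C. albicans isolates from hospitalized patients. Inocula were 10³/mL, pre-grown 18 h at 37 °C in Sabouraud dextrose broth. Compound from a DMSO/water stock was twofold-diluted over 0.25–256 µg/mL. Visible growth was read at 24 h, 37 °C.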

Candida albicans [7] = test: In vitro antifungal activity against 40 strains of Candida albicans at pH 7.2; (percent of resistant species at 256 ug/mL); procedure, shortened: as §3
Candida albicans [8] = test: In vitro antifungal activity against 40 strains of Candida albicans at pH 7.2; minimum inhibitory concentration ( range is from 32 to 128); procedure, shortened: as §1
Candida [9] = test: Tested In vitro for antifungal activity against Candida species. at pH 7.2; value ranges from 256 to >256
Procedure, shortened: (§4)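 Liquid serial-dilution MIC against 3 freshly isolated clinical Candida strains (two C. glabrata, one C. krusei) in Sabouraud broth at pH 7.2 or 5.8. Inoculum was 10³/mL after 18 h pre-culture at 37 °C, read at 24 h, 37 °C. Range was 0.25–256 μg/mL. Endpoint was no visible growth versus a DMSO/water blank.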

Candida [10] = test: Tested in vitro for antifungal activity against Candida species. at pH 5.8; value ranges from 256 to >256
Procedure, shortened: (§5)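 Fresh clinical isolates (two C. glabrata, one C. krusei) were pre-grown 18 h at 37 °C in Sabouraud dextrose broth. Broth double-dilution was run in Sabouraud broth at pH 5.8 or 7.2 over 0.25–256 µg/mL from a DMSO/water stock, with 10³/mL inoculum.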

Candida [11] = test: Tested In vitro for antifungal activity against Candida species. at pH 7.2; procedure, shortened: as §4
Candida [12] = test: Tested in vitro for antifungal activity against Candida species. at pH 5.8; procedure, shortened: as §4
Candida albicans [13] = test: In vitro antifungal activity against 40 strains of Candida albicans at pH 7.2; procedure, shortened: as §1
Candida albicans [14] = test: In vitro antifungal activity against 40 strains of Candida albicans at pH 5.8; value ranges from 128 to >256.; procedure, shortened: as §1
Candida [15] = test: Tested in vitro for antifungal activity against Candida species. at pH 5.8; (percent of resistant species at 256 ug/mL); procedure, shortened: as §2
Candida [16] = test: Tested in vitro for antifungal activity against Candida species. at pH 7.2; (percent of resistant species at 256 ug/mL); procedure, shortened: as §2
Candida albicans [17] = test: In vitro antifungal activity against 40 strains of Candida albicans at pH 7.2; minimum inhibitory concentration value ranges from 128 to >256; procedure, shortened: as §1
Candida [18] = test: Tested in vitro for antifungal activity at pH 5.8; range is >250
Procedure, shortened: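 Serial two-fold broth dilution was run in Sabouraud broth at pH 5.8 over 0.25–256 µg/mL, against clinical Candida isolates (40 C. albicans; 2 C. glabrata plus 1 C. krusei). Inoculum was 10³/mL after 18 h pre-culture at 37 °C. No visible growth versus a DMSO/water blank was read at 24 h, 37 °C; the range spans per-strain MICs.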

Candida [19] = test: Tested in vitro for antifungal activity against Candida species. at pH 7.2; procedure, shortened: as §5
Candida [20] = test: In vitro antifungal activity against candida Spp (Candida glabrata, Candida krusei) at pH 5.8,(percent of resistant species at 256 ug/mL); procedure, shortened: as §2
Candida albicans [21] = test: In vitro antifungal activity against 40 strains at pH 7.2 minimum inhibitory concentration
Procedure, shortened: (§6)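 Inocula were 10³/mL, pre-grown 18 h at 37 °C. MIC is the lowest concentration with no visible growth versus a DMSO/water blank at 24 h, 37 °C. The mean MIC is ΣMICi over the total strain number; MIC50/MIC90 cover 50%/90% of strains.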

Candida [22] = test: Tested in vitro for antifungal activity against candida Spp (Candida glabrata, Candida krusei) at pH 7.2 (percent of resistant species at 256 ug/mL); procedure, shortened: as §2
Candida albicans [23] = test: In vitro antifungal activity against 40 strains at pH 7.2; procedure, shortened: as §6
Candida albicans [24] = test: In vitro antifungal activity against 40 strains at pH 7.2,(percent of resistant species at 256 ug/mL); procedure, shortened: as §3
Candida [25] = test: Tested In vitro for antifungal activity against candida Spp (Candida glabrata, Candida krusei) at pH 5.8
Procedure, shortened: (§7)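 Inocula were 10³/mL, pre-grown 18 h at 37 °C. MIC is the lowest concentration with no visible growth versus a blank at 24 h, 37 °C. The mean MIC is ΣMICi over the strain number; MIC50/MIC90 are also reported.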

Candida [26] = test: Tested In vitro for antifungal activity against candida Spp (Candida glabrata, Candida krusei) at pH 7.2; procedure, shortened: as §7
Candida albicans [27] = test: Tested In vitro for antifungal activity at pH 5.8
Candida albicans [28] = test: In vitro antifungal activity against 40 strains at pH 5.8,(percent of resistant species at 256 ug/mL); procedure, shortened: as §3
Candida albicans [29] = test: In vitro antifungal activity against 40 strains of Candida albicans at pH 7.2; (percent of resistant species (R) at 256 ug/mL); procedure, shortened: as §3
Candida albicans [30] = test: In vitro antifungal activity against 40 strains of Candida albicans at pH 7.2; minimum inhibitory concentration; value ranges from <0.25 to 16; procedure, shortened: as §1
Candida [31] = test: Tested In vitro for antifungal activity against Candida species. at pH 7.2; (range is from 0.5 to 1); procedure, shortened: as §4
Candida [32] = test: Tested in vitro for antifungal activity against Candida species. at pH 5.8; value ranges from <0.25 to 0.25; procedure, shortened: as §5
Candida albicans [33] = test: In vitro antifungal activity against 40 strains of Candida albicans at pH 5.8; value ranges from <0.25 to 8; procedure, shortened: as §1

Chain of Lanosterol 14-alpha demethylase (P10613 whole entry): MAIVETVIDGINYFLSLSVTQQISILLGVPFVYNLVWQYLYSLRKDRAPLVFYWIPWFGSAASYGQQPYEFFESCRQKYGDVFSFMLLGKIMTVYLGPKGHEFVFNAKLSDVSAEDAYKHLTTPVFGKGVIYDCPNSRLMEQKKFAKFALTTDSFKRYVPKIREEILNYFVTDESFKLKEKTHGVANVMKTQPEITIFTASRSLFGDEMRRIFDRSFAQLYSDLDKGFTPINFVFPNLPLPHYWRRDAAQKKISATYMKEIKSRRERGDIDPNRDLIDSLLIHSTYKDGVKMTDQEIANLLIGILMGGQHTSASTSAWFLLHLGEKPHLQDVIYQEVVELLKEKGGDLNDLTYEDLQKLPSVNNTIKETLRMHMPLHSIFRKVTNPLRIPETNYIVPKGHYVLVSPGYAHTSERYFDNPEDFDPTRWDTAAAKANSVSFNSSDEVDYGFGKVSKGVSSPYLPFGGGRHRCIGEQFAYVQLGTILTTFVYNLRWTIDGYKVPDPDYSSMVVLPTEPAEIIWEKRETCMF

Nc1ccc(-c2c[nH]cc2[C@@H](c2ccc(Cl)cc2Cl)n2ccnc2)cc1
Range (Candida albicans [1]): >128 µg/mL
Resistance (Candida [2]): 67%
Resistance (Candida [3]): 67%
MIC (Candida albicans [4]): 219 µg/mL (≈ 572 µM)
MIC50 (Candida albicans [4]): > 256 µg/mL
MIC90 (Candida albicans [4]): > 256 µg/mL
Ratio [5]: 52
Resistance (Candida albicans [6]): 80%
Resistance (Candida albicans [7]): 54%
Range (Candida albicans [8]): 128 µg/mL
Range (Candida [9]): >256 µg/mL
Range (Candida [10]): >256 µg/mL
MIC (Candida [11]): 256 µg/mL (≈ 668 µM)
MIC50 (Candida [11]): > 256 µg/mL
MIC90 (Candida [11]): > 256 µg/mL
MIC (Candida [12]): 256 µg/mL (≈ 668 µM)
MIC50 (Candida [12]): > 256 µg/mL
MIC90 (Candida [12]): > 256 µg/mL
MIC (Candida albicans [13]): 85 µg/mL (≈ 222 µM)
MIC50 (Candida albicans [13]): > 256 µg/mL
MIC90 (Candida albicans [13]): > 256 µg/mL

Clc1ccc(-c2c[nH]cc2[C@@H](c2ccc(Cl)cc2Cl)n2cncn2)cc1
Range (Candida albicans [14]): >256 µg/mL
Resistance (Candida [15]): 100%
Resistance (Candida [16]): 100%
MIC (Candida albicans [4]): 209 µg/mL (≈ 519 µM)
MIC50 (Candida albicans [4]): > 256 µg/mL
MIC90 (Candida albicans [4]): > 256 µg/mL
Ratio [5]: 49
Resistance (Candida albicans [6]): 68%
Resistance (Candida albicans [7]): 97%
Range (Candida albicans [17]): >256 µg/mL
Range (Candida [18]): >256 µg/mL
MIC50 (Candida [12]): > 256 µg/mL
MIC90 (Candida [12]): > 256 µg/mL
MIC50 (Candida [19]): > 256 µg/mL
MIC90 (Candida [19]): > 256 µg/mL
Range (Candida [19]): >256 µg/mL
MIC (Candida albicans [13]): 128 µg/mL (≈ 317 µM)
MIC50 (Candida albicans [13]): > 256 µg/mL
MIC90 (Candida albicans [13]): > 256 µg/mL

c1ccc(-c2ccc(C(c3ccccc3)n3ccnc3)cc2)cc1 (stereo not given) [BIFONAZOLE]
Resistance (Candida [20]): 0%
Range (Candida albicans [21]): 0.5 µg/mL
Resistance (Candida [22]): 0%
MIC (Candida albicans [23]): 2.44 µg/mL (≈ 7.86 µM)
MIC50 (Candida albicans [23]): 2 µg/mL (≈ 6.44 µM)
MIC90 (Candida albicans [23]): 4 µg/mL (≈ 12.9 µM)
Resistance (Candida albicans [24]): 0%
MIC (Candida [25]): 4 µg/mL (≈ 12.9 µM)
MIC50 (Candida [25]): 4 µg/mL (≈ 12.9 µM)
MIC90 (Candida [25]): 32 µg/mL (≈ 103 µM)
Range (Candida [25]): 2 µg/mL
MIC (Candida [26]): 4.16 µg/mL (≈ 13.4 µM)
MIC50 (Candida [26]): 4 µg/mL (≈ 12.9 µM)
MIC90 (Candida [26]): 8 µg/mL (≈ 25.8 µM)
Range (Candida [26]): 0.5 µg/mL
MIC (Candida albicans [27]): 5.85 µg/mL (≈ 18.8 µM)
MIC50 (Candida albicans [27]): 2 µg/mL (≈ 6.44 µM)
MIC90 (Candida albicans [27]): 4 µg/mL (≈ 12.9 µM)
Range (Candida albicans [27]): 1 µg/mL
Resistance (Candida albicans [28]): 0%

Clc1ccc(COC(Cn2ccnc2)c2ccc(Cl)cc2Cl)c(Cl)c1 (stereo not given) [MICONAZOLE]
Resistance (Candida [2]): 0%
Resistance (Candida [15]): 0%
MIC (Candida albicans [4]): 0.57 µg/mL (≈ 1.37 µM)
MIC50 (Candida albicans [4]): 0.5 µg/mL (≈ 1.2 µM)
MIC90 (Candida albicans [4]): 2 µg/mL (≈ 4.81 µM)
Resistance (Candida albicans [6]): 0%
Resistance (Candida albicans [29]): 0%
Range (Candida albicans [30]): 16 µg/mL
Range (Candida [31]): 1 µg/mL
Range (Candida [32]): <0.25 µg/mL
MIC (Candida [11]): 0.83 µg/mL (≈ 1.99 µM)
MIC50 (Candida [11]): 1 µg/mL (≈ 2.4 µM)
MIC90 (Candida [11]): 1 µg/mL (≈ 2.4 µM)
MIC (Candida [12]): 0.156 µg/mL (≈ 0.375 µM)
MIC50 (Candida [12]): 0.5 µg/mL (≈ 1.2 µM)
MIC90 (Candida [12]): 8 µg/mL (≈ 19.2 µM)
Range (Candida albicans [33]): < 8 µg/mL
MIC (Candida albicans [13]): 1.16 µg/mL (≈ 2.79 µM)
MIC50 (Candida albicans [13]): 0.5 µg/mL (≈ 1.2 µM)
MIC90 (Candida albicans [13]): 2 µg/mL (≈ 4.81 µM)
